In ChEMBL document CHEMBL3603773, “Synthesis of novel triazoles and a tetrazole of escitalopram as cholinesterase inhibitors” (Bioorg Med Chem, 2015):

Columns and labels:
Cholinesterase [1] = target: T1, Cholinesterase (Homo sapiens, UniProt P06276); assay: Inhibition of BChE (unknown origin) using butyrylthiocholine chloride as substrate […] measured after 30 mins by Ellman method
Acetylcholinesterase [2] = target: T2, Acetylcholinesterase (Homo sapiens, UniProt P22303); assay: Inhibition of AChE (unknown origin) using acetylthiocholine iodide as substrate at 0.5 mM preincubated for 30 mins before substrate addition measured after 30 mins by Ellman method relative to control
T2 sequence (P22303 whole entry): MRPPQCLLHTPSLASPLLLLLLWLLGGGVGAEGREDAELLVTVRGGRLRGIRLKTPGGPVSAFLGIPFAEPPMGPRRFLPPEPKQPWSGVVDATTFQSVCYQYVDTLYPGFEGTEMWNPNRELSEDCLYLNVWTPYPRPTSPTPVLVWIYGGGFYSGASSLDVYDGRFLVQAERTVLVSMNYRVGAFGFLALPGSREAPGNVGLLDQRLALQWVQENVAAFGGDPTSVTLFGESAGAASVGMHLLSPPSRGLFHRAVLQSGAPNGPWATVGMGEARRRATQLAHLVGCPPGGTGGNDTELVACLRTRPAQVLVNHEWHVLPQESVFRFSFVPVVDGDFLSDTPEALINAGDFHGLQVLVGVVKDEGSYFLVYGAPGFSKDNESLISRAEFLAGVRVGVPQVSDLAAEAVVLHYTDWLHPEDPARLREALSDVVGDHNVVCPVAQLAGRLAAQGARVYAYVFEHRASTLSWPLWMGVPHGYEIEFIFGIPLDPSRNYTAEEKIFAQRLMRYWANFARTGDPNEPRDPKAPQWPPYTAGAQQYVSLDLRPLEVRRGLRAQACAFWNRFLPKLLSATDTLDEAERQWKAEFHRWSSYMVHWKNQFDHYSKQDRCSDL

[3] = target: Cholinesterases; ACHE & BCHE (Homo sapiens) (UniProt P06276+P22303); assay: Selectivity ratio of IC50 for AChE (unknown origin) to IC50 for BChE (unknown origin)
Sequence of Cholinesterases; ACHE & BCHE (Homo sapiens) (P06276 whole entry, looked up): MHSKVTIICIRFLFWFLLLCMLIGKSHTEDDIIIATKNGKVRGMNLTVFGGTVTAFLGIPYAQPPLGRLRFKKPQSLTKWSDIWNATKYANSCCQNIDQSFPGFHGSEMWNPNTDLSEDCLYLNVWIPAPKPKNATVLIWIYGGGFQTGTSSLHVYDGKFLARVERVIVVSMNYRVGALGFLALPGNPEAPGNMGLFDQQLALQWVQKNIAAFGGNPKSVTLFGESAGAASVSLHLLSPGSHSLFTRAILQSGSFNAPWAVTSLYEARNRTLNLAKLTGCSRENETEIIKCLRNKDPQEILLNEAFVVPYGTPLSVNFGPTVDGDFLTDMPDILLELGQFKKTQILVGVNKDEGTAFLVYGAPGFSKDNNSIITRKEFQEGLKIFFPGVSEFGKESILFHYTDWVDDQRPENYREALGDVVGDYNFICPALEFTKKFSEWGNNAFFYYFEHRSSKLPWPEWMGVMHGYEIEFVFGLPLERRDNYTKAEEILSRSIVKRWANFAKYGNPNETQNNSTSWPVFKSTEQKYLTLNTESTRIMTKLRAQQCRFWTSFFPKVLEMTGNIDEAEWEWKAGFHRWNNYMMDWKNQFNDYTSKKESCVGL
Sequence of Cholinesterases; ACHE & BCHE (Homo sapiens) (P22303 whole entry, looked up): as the sequence (P22303 whole entry) above
Method in brief: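 Ratio of IC50 for AChE to IC50 for BChE, both measured by Ellman assay. Each IC50 is the mean of three independent experiments.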

Acetylcholinesterase [4] = target: T2, Acetylcholinesterase; assay: Inhibition of AChE (unknown origin) using acetylthiocholine iodide as substrate […] measured after 30 mins by Ellman method
Cholinesterase [5] = target: T1, Cholinesterase; assay: Inhibition of BChE (unknown origin) using butyrylthiocholine chloride as substrate at 0.5 mM preincubated for 30 mins before substrate addition measured after 30 mins by Ellman method relative to control
Acetylcholinesterase [6] = target: T2, Acetylcholinesterase; assay: Inhibition of AChE (unknown origin) using acetylthiocholine iodide as substrate at 0.25 mM preincubated for 30 mins before substrate addition measured after 30 mins by Ellman method relative to control
Cholinesterase [7] = target: T1, Cholinesterase; assay: Inhibition of BChE (unknown origin) using butyrylthiocholine chloride as substrate at 0.25 mM preincubated for 30 mins before substrate addition measured after 30 mins by Ellman method relative to control

T1 sequence (P06276 whole entry): as the sequence (P06276 whole entry, looked up) above

## CN(C)CCC[C@@]1(c2ccc(F)cc2)OCc2cc(-c3nnc(-c4ccc(Cl)cc4)[nH]3)ccc21
Cholinesterase [1]
  IC50: 151 µM
Acetylcholinesterase [2]
  inhibition: 91.6%
[3]
  Ratio IC50: 0.044
Acetylcholinesterase [4]
  IC50: 6.71 µM
Cholinesterase [5]
  inhibition: 73.7%

## CN(C)CCC[C@@]1(c2ccc(F)cc2)OCc2cc(-c3nnc(-c4ccccc4N)[nH]3)ccc21
Cholinesterase [1]
  IC50: 111 µM
Acetylcholinesterase [2]
  inhibition: 70.2%
[3]
  Ratio IC50: 3.25
Acetylcholinesterase [4]
  IC50: 360 µM
Cholinesterase [5]
  inhibition: 71.7%

## CN(C)CCC[C@@]1(c2ccc(F)cc2)OCc2cc(-c3nnc(-c4ccccc4I)[nH]3)ccc21
Cholinesterase [1]
  IC50: 25.9 µM
Acetylcholinesterase [2]
  inhibition: 72.3%
[3]
  Ratio IC50: 12
Acetylcholinesterase [4]
  IC50: 310 µM
Cholinesterase [5]
  inhibition: 84.5%

## CN(C)CCC[C@@]1(c2ccc(F)cc2)OCc2cc(-c3nnc(-c4ccc(N)cc4)[nH]3)ccc21
Cholinesterase [1]
  IC50: 119 µM
Acetylcholinesterase [2]
  inhibition: 15.3%
Cholinesterase [5]
  inhibition: 72.1%

## COc1cccc(-c2nnc(-c3ccc4c(c3)CO[C@@]4(CCCN(C)C)c3ccc(F)cc3)[nH]2)c1
Cholinesterase [1]
  IC50: 103 µM
Acetylcholinesterase [2]
  inhibition: 89.7%
[3]
  Ratio IC50: 1.2
Acetylcholinesterase [4]
  IC50: 124 µM
Cholinesterase [5]
  inhibition: 91%

## Cc1ccccc1-c1nnc(-c2ccc3c(c2)CO[C@@]3(CCCN(C)C)c2ccc(F)cc2)[nH]1
Cholinesterase [1]
  IC50: 99.7 µM
Acetylcholinesterase [2]
  inhibition: 88.6%
[3]
  Ratio IC50: 0.095
Acetylcholinesterase [4]
  IC50: 9.52 µM
Cholinesterase [5]
  inhibition: 85%

## COc1ccc(-c2nnc(-c3ccc4c(c3)CO[C@@]4(CCCN(C)C)c3ccc(F)cc3)[nH]2)cc1
Cholinesterase [1]
  IC50: 168 µM
Acetylcholinesterase [2]
  inhibition: 10.3%
Cholinesterase [5]
  inhibition: 81.2%

## CN(C)CCC[C@@]1(c2ccc(F)cc2)OCc2cc(-c3nnc(-c4ccccc4)[nH]3)ccc21
Cholinesterase [1]
  IC50: 129 µM
Acetylcholinesterase [2]
  inhibition: 30.4%
[3]
  Ratio IC50: > 3.88
Acetylcholinesterase [4]
  IC50: > 500 µM
Cholinesterase [5]
  inhibition: 81.8%

## CN(C)CCC[C@@]1(c2ccc(F)cc2)OCc2cc(-c3nnc(-c4ccccc4[N+](=O)[O-])[nH]3)ccc21
Cholinesterase [1]
  IC50: 297 µM
Acetylcholinesterase [2]
  inhibition: 5.09%
Cholinesterase [5]
  inhibition: 62.9%

## CN(C)CCC[C@@]1(c2ccc(F)cc2)OCc2cc(-c3nnc(-c4ccc(O)cc4)[nH]3)ccc21
Cholinesterase [1]
  IC50: 140 µM
Acetylcholinesterase [2]
  inhibition: 59.2%
[3]
  Ratio IC50: 2.76
Acetylcholinesterase [4]
  IC50: 388 µM
Cholinesterase [5]
  inhibition: 78.7%

## Cc1cccc(-c2nnc(-c3ccc4c(c3)CO[C@@]4(CCCN(C)C)c3ccc(F)cc3)[nH]2)c1
Cholinesterase [1]
  IC50: 89.2 µM
Acetylcholinesterase [2]
  inhibition: 88.1%
[3]
  Ratio IC50: 1.49
Acetylcholinesterase [4]
  IC50: 133 µM
Cholinesterase [5]
  inhibition: 71.5%

## CN(C)CCC[C@@]1(c2ccc(F)cc2)OCc2cc(-c3nnc(-c4cccc([N+](=O)[O-])c4)[nH]3)ccc21
Cholinesterase [1]
  IC50: 105 µM
Acetylcholinesterase [2]
  inhibition: 81.7%
[3]
  Ratio IC50: 1.32
Acetylcholinesterase [4]
  IC50: 138 µM
Cholinesterase [5]
  inhibition: 79.2%

## CN(C)CCC[C@@]1(c2ccc(F)cc2)OCc2cc(-c3nnc(-c4ccc(Br)cc4)[nH]3)ccc21
Cholinesterase [1]
  IC50: 492 µM
Acetylcholinesterase [2]
  inhibition: 15.6%
Cholinesterase [5]
  inhibition: 50.6%

## COc1cc(-c2nnc(-c3ccc4c(c3)CO[C@@]4(CCCN(C)C)c3ccc(F)cc3)[nH]2)ccc1O
Cholinesterase [1]
  IC50: 24.1 µM
Acetylcholinesterase [2]
  inhibition: 34.8%
[3]
  Ratio IC50: < 20.8
Acetylcholinesterase [4]
  IC50: < 500 µM
Cholinesterase [5]
  inhibition: 88.6%

## CN(C)CCC[C@@]1(c2ccc(F)cc2)OCc2cc(-c3nnc(-c4ccc(F)cc4)[nH]3)ccc21
Cholinesterase [1]
  IC50: 5.31 µM
Acetylcholinesterase [2]
  inhibition: 71.5%
[3]
  Ratio IC50: 49.1
Acetylcholinesterase [4]
  IC50: 261 µM
Cholinesterase [5]
  inhibition: 92.5%

## CN(C)CCC[C@@]1(c2ccc(F)cc2)OCc2cc(-c3nnc(-c4cccc(I)c4)[nH]3)ccc21
Cholinesterase [1]
  IC50: 188 µM
Acetylcholinesterase [2]
  inhibition: 25.1%
[3]
  Ratio IC50: > 2.67
Acetylcholinesterase [4]
  IC50: > 500 µM
Cholinesterase [5]
  inhibition: 75.5%

## CN(C)CCC[C@@]1(c2ccc(F)cc2)OCc2cc(-c3nnc(-c4cccc(N)c4)[nH]3)ccc21
Cholinesterase [1]
  IC50: 188 µM
Acetylcholinesterase [2]
  inhibition: 29.9%
[3]
  Ratio IC50: > 2.67
Acetylcholinesterase [4]
  IC50: > 500 µM
Cholinesterase [5]
  inhibition: 73.5%

## CN(C)CCC[C@@]1(c2ccc(F)cc2)OCc2cc(-c3nnc(-c4ccccc4F)[nH]3)ccc21
Cholinesterase [1]
  IC50: 4.52 µM
Acetylcholinesterase [6]
  inhibition: 62.1%
Cholinesterase [7]
  inhibition: 93.6%
[3]
  Ratio IC50: 41.5
Acetylcholinesterase [4]
  IC50: 188 µM

## CN(C)CCC[C@@]1(c2ccc(F)cc2)OCc2cc(-c3nnc(-c4cccc(F)c4)[nH]3)ccc21
Cholinesterase [1]
  IC50: 44.8 µM
Acetylcholinesterase [2]
  inhibition: 32.2%
[3]
  Ratio IC50: < 11.2
Acetylcholinesterase [4]
  IC50: < 500 µM
Cholinesterase [5]
  inhibition: 82.9%

## COc1ccccc1-c1nnc(-c2ccc3c(c2)CO[C@@]3(CCCN(C)C)c2ccc(F)cc2)[nH]1
Acetylcholinesterase [2]
  inhibition: 80.4%
Acetylcholinesterase [4]
  IC50: 161 µM
Cholinesterase [5]
  inhibition: -2.13%

## CN(C)CCC[C@@]1(c2ccc(F)cc2)OCc2cc(-c3nnc(-c4cccc(Br)c4)[nH]3)ccc21
Cholinesterase [1]
  IC50: 78 µM
Acetylcholinesterase [2]
  inhibition: 37.9%
[3]
  Ratio IC50: < 6.41
Acetylcholinesterase [4]
  IC50: < 500 µM
Cholinesterase [5]
  inhibition: 85.5%

## CN(C)CCC[C@@]1(c2ccc(F)cc2)OCc2cc(-c3nnc(-c4cccc(Cl)c4)[nH]3)ccc21
Cholinesterase [1]
  IC50: 26.5 µM
Acetylcholinesterase [2]
  inhibition: 57.4%
[3]
  Ratio IC50: 15.7
Acetylcholinesterase [4]
  IC50: 413 µM
Cholinesterase [5]
  inhibition: 79.9%

## CN(C)CCC[C@@]1(c2ccc(F)cc2)OCc2cc(-c3nnc(-c4cccc(O)c4)[nH]3)ccc21
Cholinesterase [1]
  IC50: 119 µM
Acetylcholinesterase [6]
  inhibition: 39.3%
Cholinesterase [7]
  inhibition: 61.7%
[3]
  Ratio IC50: < 4.22
Acetylcholinesterase [4]
  IC50: < 500 µM

## Cc1ccc(-c2nnc(-c3ccc4c(c3)CO[C@@]4(CCCN(C)C)c3ccc(F)cc3)[nH]2)cc1
Cholinesterase [1]
  IC50: 152 µM
Acetylcholinesterase [2]
  inhibition: 16%
Cholinesterase [5]
  inhibition: 91%

## CN(C)CCC[C@@]1(c2ccc(F)cc2)OCc2cc(-c3nnc(-c4ccc([N+](=O)[O-])cc4)[nH]3)ccc21
Cholinesterase [1]
  IC50: 106 µM
Acetylcholinesterase [2]
  inhibition: 16.2%
Cholinesterase [5]
  inhibition: 69.7%

## CN(C)CCC[C@@]1(c2ccc(F)cc2)OCc2cc(-c3nnc(-c4ccccc4Br)[nH]3)ccc21
Cholinesterase [1]
  IC50: 141 µM
Acetylcholinesterase [2]
  inhibition: 19.4%
Cholinesterase [5]
  inhibition: 75%

## CN(C)CCC[C@@]1(c2ccc(F)cc2)OCc2cc(-c3nnc(-c4ccc(I)cc4)[nH]3)ccc21
Cholinesterase [1]
  IC50: 161 µM
Acetylcholinesterase [2]
  inhibition: 30.5%
[3]
  Ratio IC50: > 3.11
Acetylcholinesterase [4]
  IC50: > 500 µM
Cholinesterase [5]
  inhibition: 85.6%

## CN(C)CCC[C@@]1(c2ccc(F)cc2)OCc2cc(-c3nnc(-c4ccccc4O)[nH]3)ccc21
Cholinesterase [1]
  IC50: 102 µM
Acetylcholinesterase [2]
  inhibition: 16.3%
Cholinesterase [5]
  inhibition: 80.7%

## CN(C)CCC[C@@]1(c2ccc(F)cc2)OCc2cc(-c3nnc(-c4ccccc4Cl)[nH]3)ccc21
Cholinesterase [1]
  IC50: 81.4 µM
Acetylcholinesterase [2]
  inhibition: 19.5%
Cholinesterase [5]
  inhibition: 79.6%
